Consider one compound from ChEMBL document CHEMBL1811821, “Cystic fibrosis: a new target for 4-Imidazo[2,1-b]thiazole-1,4-dihydropyridines” (J Med Chem, 2011).

pEC50, pIC50, pKd: −log10 of the molar value.

For one assay, the species on record is Cavia porcellus. The assay can be described thus: Negative ionotropic activity in potassium depolarized guinea pig longitudinal smooth muscle assessed as inhibition of calcium-induced contraction at 10^-5 M. In kind it is functional.
Assay [1] in a line: Negative ionotropic activity in potassium depolarized guinea pig longitudinal smooth muscle assessed as inhibition of calcium-induced contraction. In kind it is functional, Cavia porcellus.
Assay [2] can be described thus: Bronchodilatory activity in guinea pig trachea assessed as inhibition of carbachol-induced contraction at 10^-5 M. In kind it is functional. The conditions noted are these: Cavia porcellus.
A short description of assay [3]: Bronchodilatory activity in guinea pig trachea assessed as inhibition of carbachol-induced contraction. The assay is classed as functional, tissue-based, Cavia porcellus.
Assay [4] in a line: Ratio IC50 for nifedipine to compound for bronchodilatory activity in guinea pig trachea assessed as carbachol-induced contraction. In kind it is functional, Cavia porcellus.
The test system of assay [5] is Cystic fibrosis transmembrane conductance regulator (Homo sapiens), P13569 [F508del]. The experiment in a line: Activity at CFTR F508 deletion mutant expressed in forskolin-stimulated FRT cells assessed as maximal increase in iodine influx measured as YFP quenching rate after 24 hrs by fluorescence assay. The assay is classed as cell-based. Summed up:
(§1)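 ΔF508-CFTR and halide-sensitive YFP coexpressed in FRT cells, held at 27 °C for 24 h for rescue, then stimulated 30–40 min with 20 μM forskolin with or without compound at 0.2, 2 and 20 μM. Fluorescence read before and after I– addition (100 mM final). Normalized decay fitted exponentially for maximal quenching rate; dose–response fitted with Hill equation for potency and maximal effect. Three independent determinations.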

A short description of assay [6]: Binding affinity to CFTR F508 deletion mutant expressed in forskolin-stimulated FRT cells assessed as increase in iodine influx measured as YFP quenching rate after 24 hrs by fluorescence assay. The assay is classed as cell-based. Summed up:
as §1

Assay [7] has as its system Cystic fibrosis transmembrane conductance regulator (Homo sapiens), P13569 [F508del]. The experiment in a line: Activity at CFTR F508 deletion mutant expressed in forskolin-stimulated FRT cells assessed as maximal increase in iodine influx measured as YFP quenching rate after 24 hrs by fluorescence assay relative to nifedipine. The assay is classed as cell-based. Summed up: as §1

Assay [8] in a line: Negative chronotropic activity against potassium-induced contraction in guinea pig right atrium assessed as decrease atrial rate at 10^-5 M relative to control. In kind it is functional. The conditions noted are these: Cavia porcellus, Cardiac atrium. Summed up:
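Spontaneously beating isolated guinea pig right atrium, pretreatment rate 165–190 beats/min. Drugs added cumulatively. Decrease in atrial rate expressed as percent change from control, n = 7–8. […] Control versus treated tested at each concentration by Student's t-test, P < 0.05. Mean ± SEM.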

Assay [9] is described as follows: Negative ionotropic activity against potassium-induced contraction in guinea pig left atrium assessed as […] at 5 X 10^-7 M relative to control. In kind it is functional. The conditions noted are these: Cavia porcellus, Cardiac atrium. In short, it runs like this:
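Isolated guinea pig left atrium paced at 1 Hz. Drugs added cumulatively. Negative inotropic effect expressed as percent change from control, n = 5–6. […] Student's t-test against control at each concentration, P < 0.05. Mean ± SEM.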

The next assay deals with Aorta. The experiment in a line: Vasorelaxant activity in potassium depolarized guinea pig aortic strip assessed as inhibition of calcium-induced contraction at 10^-5 M. The conditions noted are these: Cavia porcellus. In kind it is functional. Summed up: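 Guinea pig aortic strips depolarized with 80 mM K+, with cumulative drug addition. Relaxation given as mean ± SEM. […] Student's t-test against control, P < 0.05.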

The nature of assay [10]: Negative ionotropic activity against potassium-induced contraction in guinea pig left atrium assessed as decrease in developed tension. The conditions noted are these: Cavia porcellus, Cardiac atrium.

Cystic fibrosis transmembrane conductance regulator (Homo sapiens), P13569 [F508del], sequence (P13569 as listed by the source): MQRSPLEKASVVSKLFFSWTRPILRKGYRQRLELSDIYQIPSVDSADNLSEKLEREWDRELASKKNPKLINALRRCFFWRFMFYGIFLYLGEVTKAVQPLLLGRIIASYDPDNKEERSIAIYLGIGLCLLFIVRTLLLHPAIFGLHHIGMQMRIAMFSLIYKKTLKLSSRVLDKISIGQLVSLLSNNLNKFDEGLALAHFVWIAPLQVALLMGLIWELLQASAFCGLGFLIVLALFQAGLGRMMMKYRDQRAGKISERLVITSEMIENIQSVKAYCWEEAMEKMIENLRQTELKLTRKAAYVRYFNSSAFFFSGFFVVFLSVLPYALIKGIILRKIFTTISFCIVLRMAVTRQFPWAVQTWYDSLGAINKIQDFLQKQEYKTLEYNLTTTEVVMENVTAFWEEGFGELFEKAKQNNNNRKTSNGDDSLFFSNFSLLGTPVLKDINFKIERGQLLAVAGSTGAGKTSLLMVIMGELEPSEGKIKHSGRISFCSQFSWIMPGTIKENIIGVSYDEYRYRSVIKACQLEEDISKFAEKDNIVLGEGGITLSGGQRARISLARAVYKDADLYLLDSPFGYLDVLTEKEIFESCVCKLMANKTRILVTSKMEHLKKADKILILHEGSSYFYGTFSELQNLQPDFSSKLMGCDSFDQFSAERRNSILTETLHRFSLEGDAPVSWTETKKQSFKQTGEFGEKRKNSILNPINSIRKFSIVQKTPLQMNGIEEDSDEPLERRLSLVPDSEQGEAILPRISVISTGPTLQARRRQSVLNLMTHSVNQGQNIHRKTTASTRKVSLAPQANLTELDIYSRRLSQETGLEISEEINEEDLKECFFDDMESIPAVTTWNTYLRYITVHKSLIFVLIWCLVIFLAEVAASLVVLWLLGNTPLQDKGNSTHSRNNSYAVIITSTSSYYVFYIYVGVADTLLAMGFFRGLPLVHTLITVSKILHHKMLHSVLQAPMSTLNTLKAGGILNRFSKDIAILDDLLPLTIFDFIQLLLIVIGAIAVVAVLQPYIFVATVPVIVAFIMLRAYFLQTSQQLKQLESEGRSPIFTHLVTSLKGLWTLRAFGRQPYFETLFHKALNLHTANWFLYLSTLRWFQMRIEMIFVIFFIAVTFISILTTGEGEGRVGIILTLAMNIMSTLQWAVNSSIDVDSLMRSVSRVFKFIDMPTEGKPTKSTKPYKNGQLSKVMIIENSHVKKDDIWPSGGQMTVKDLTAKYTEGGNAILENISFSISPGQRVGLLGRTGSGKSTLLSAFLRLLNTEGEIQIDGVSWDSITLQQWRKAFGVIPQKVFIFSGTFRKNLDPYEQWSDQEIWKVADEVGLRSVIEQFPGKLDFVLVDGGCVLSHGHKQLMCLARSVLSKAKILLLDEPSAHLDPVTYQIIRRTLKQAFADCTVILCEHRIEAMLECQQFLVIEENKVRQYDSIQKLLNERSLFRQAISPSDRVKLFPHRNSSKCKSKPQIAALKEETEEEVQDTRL

`C=CCOC(=O)C1=C(C)NC(C)=C(C(=O)OCC=C)C1c1ccc(C(C)(C)C)cc1`: in the assay filed under Cavia porcellus, the inhibition is 52%. Besides, the figures for the pIC50 in assay [1] and in assay [3] were 5.73 and 9.23, respectively. In addition, the inhibition at 10 µM in assay [2] amounted to 68%; in assay [8], 5%; with Aorta, 12%. In assay [4], the “Ratio IC50” value is recorded as 163. Further, the Emax in [5] worked out at 56 ms-1. For the same compound, in assay [6], the pKd was 6.77. In addition, the Ratio in [7] turned out to be 17. Further, the inhibition at 0.5 µM in assay [9] is 71%. The pEC50 in assay [10] is 8.66.
